The source of these data is ChEMBL document CHEMBL1124955, “2-substituted-1-naphthols as potent 5-lipoxygenase inhibitors with topical antiinflammatory activity” (J Med Chem, 1990).

The target in test [1] is T1, Polyunsaturated fatty acid 5-lipoxygenase (Rattus norvegicus, UniProt P12527).
T1 sequence (P12527 whole entry): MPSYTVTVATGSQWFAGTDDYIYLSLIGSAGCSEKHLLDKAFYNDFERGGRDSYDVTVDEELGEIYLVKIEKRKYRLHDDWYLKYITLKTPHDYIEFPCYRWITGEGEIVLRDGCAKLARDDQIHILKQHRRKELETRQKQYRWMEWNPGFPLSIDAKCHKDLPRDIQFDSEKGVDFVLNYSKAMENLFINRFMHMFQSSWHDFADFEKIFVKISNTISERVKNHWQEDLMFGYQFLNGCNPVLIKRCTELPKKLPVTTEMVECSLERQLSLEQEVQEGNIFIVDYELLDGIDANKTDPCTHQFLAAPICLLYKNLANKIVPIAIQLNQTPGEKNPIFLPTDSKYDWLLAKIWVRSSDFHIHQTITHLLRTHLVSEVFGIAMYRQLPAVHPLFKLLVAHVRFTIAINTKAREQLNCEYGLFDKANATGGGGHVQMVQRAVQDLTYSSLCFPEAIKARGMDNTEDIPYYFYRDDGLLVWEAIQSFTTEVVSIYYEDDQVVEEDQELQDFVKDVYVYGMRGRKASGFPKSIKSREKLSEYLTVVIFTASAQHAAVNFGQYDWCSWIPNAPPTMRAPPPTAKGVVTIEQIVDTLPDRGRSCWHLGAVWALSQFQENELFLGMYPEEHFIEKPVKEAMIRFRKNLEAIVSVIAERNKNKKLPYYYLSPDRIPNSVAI
The test is described as follows: Ability to inhibit 5-lipoxygenase by using a crude preparation of the cytosolic enzyme from the rat basophilic leukemia (RBL-1) cell line. Type of test: cell-based. The method, boiled down: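 Crude cytosolic enzyme (supernatant) from RBL-1 cells, amount giving net 3300–3800 dpm 5-HETE (9–20 μg cell protein/assay). Enzyme is preincubated 5 min at 37 °C, pH 7.0, with compound (in 5% DMSO/Tris pH 8.5) in phosphate buffer with EDTA, gelatin, glutathione, CaCl2 and 0.012 mM indomethacin. Reaction is started with 0.042 mM final [14C]arachidonic acid and stopped by freezing after 2 min.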

In another test the test system is Mus musculus. The test is described as follows: Percentage inhibition of the mouse arachidonic acid induced ear edema assay (AA) at a dose of 100 ug/ear. The format is functional. The method, boiled down: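 Groups of 10 male CF1 mice (18–20 g). Compound in acetone is applied topically to both ears just before 1 mg arachidonic acid in acetone is applied to one ear; the other ear serves as control. Mice are killed 60 min later and 6-mm ear punches weighed; swelling is the weight difference. %Inhibition = [(C−T)/C]×100, with Student's t test.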

The next test deals with T2, Cyclooxygenase (Bos taurus, UniProt O62664+O62698).
T2 sequence (O62664 whole entry): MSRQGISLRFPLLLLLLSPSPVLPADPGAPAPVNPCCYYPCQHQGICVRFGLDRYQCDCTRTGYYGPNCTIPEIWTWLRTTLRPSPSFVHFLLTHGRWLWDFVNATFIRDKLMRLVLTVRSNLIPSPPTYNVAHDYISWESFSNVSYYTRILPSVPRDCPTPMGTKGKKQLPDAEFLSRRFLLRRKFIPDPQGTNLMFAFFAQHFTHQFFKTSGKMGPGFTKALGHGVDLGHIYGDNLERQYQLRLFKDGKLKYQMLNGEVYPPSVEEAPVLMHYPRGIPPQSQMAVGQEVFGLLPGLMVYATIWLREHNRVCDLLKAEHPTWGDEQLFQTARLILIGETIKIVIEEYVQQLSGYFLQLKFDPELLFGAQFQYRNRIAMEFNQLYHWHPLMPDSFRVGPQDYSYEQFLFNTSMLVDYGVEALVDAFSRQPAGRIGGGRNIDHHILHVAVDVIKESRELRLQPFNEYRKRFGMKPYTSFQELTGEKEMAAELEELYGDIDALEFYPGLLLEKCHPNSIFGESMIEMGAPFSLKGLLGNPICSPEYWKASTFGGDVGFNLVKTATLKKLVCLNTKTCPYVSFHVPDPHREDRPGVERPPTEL
T2 sequence (O62698 whole entry): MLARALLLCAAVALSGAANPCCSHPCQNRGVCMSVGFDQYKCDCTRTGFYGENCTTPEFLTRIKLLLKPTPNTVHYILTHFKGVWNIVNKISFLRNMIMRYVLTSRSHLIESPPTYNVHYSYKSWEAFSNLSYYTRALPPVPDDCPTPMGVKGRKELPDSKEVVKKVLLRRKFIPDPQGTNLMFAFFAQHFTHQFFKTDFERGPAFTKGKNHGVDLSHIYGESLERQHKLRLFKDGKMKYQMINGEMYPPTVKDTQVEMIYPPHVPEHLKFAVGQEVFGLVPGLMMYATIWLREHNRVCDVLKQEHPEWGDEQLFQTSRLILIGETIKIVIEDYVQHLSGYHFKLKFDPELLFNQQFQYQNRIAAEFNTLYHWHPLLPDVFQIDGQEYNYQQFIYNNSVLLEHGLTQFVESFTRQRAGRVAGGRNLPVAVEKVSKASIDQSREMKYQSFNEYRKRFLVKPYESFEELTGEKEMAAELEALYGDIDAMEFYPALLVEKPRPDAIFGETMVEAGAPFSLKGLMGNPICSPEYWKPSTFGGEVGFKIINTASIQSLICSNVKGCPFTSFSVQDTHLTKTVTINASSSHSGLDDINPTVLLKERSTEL
The test is described as follows: In vitro inhibition of Prostaglandin G/H synthase in BSV cell line. The format is cell-based.

One may read the IC50 as the concentration that inhibits the measured activity by half. Read a low IC50 as inhibition by little substance. As a reminder, the Inhibition is the relative decrease from the control value, in per cent. High values mean a strong effect, low ones a weak effect. In the case of `O=C(c1ccccc1)c1cc(Cc2ccccc2)c(O)c2ccccc12`, the IC50 in test [1] worked out at 0.054 µM. Also, the Inhibition in the test with Mus musculus was found to be 41%.
As for `O=C(O)c1cc(Cc2ccccc2)c(O)c2ccccc12`, the midpoint of inhibition in test [1], the IC50, lay at 5.8 µM. The same molecule gave an Inhibition in the test on Mus musculus of 3%.
The like results for `COc1cc2ccc(Cc3ccccc3)c(O)c2cc1OC` were, in that order, 1.7 µM and 33%.
Molecule `Oc1c(Cc2cccc(Oc3ccccc3)c2)ccc2ccccc12` had an IC50 in test [1] of 0.083 µM. The Inhibition with Mus musculus is reported as 60%.
In the same order, the values of `CS(=O)(=O)c1ccc(Cc2ccc3ccccc3c2O)cc1` are 0.24 µM and 0%.
In the same order, the values of `Oc1c(Cc2cccc(C(F)(F)F)c2)ccc2ccccc12` are 0.27 µM and 67%.
For the molecule `Oc1cc2ccccc2cc1Cc1ccccc1`, the IC50 in test [1] turned out to be 7.2 µM; at Cyclooxygenase it was 35 µM. The Inhibition in the test with Mus musculus stood at 33%.
As to `CSc1ccc(Cc2ccc3ccccc3c2O)cc1`, in test [1], the concentration for half-maximal inhibition (IC50) worked out at 0.048 µM. The Inhibition in the test on Mus musculus was 76%.
In the same order, the values of `CCOC(=O)c1cc(Cc2ccccc2)c(O)c2ccccc12` are 0.16 µM and 16%.
`Oc1c(Cc2ccc3ccccc3c2)ccc2ccccc12` returned an IC50 in test [1] of 0.058 µM. For the same molecule, the Inhibition in the test with Mus musculus worked out at 52%.
The like results for `CCOc1ccc(Cc2ccc3ccccc3c2O)cc1` were, in that order, 0.062 µM and 68%.
The like results for `COc1cccc(Cc2ccc3ccccc3c2O)c1` were, in that order, 0.11 µM and 72%.
In the same order, the values of `Oc1c(Cc2ccc(Cl)c(Cl)c2)ccc2ccccc12` are 0.18 µM and 58%.
Molecule `Oc1c(Cc2ccc(F)cc2)ccc2ccccc12` displayed an IC50 in test [1] of 0.13 µM. In the test with Mus musculus, this molecule yielded an Inhibition of 76%.
Turning to `Cn1ccnc1Cc1ccc2ccccc2c1O`, half-maximal inhibition in test [1] (IC50) required 3.5 µM. The molecule also registered an Inhibition in the test with Mus musculus of 9%.
With `Oc1c(Cc2ccccc2)cccc1Cc1ccccc1`, the half-maximal inhibitory concentration (IC50) in test [1] worked out at 8.8 µM; at Cyclooxygenase it was 52 µM. For the same molecule, the Inhibition in the test on Mus musculus was found to be 21%.
For `Oc1c(Cc2ccncc2)ccc2ccccc12`, the IC50 in test [1] was found to be 0.14 µM. This molecule also showed an Inhibition in the test with Mus musculus of 62%.
The like results for `Oc1c(Cc2ccc(Cl)cc2)ccc2ccccc12` were, in that order, 0.039 µM and 66%.
In test [1], `Oc1c(Cc2ccco2)ccc2ccccc12` had an IC50 of 0.037 µM. The Inhibition in the test on Mus musculus was found to be 84%.
The like results for `COc1ccc2c(O)c(Cc3ccccc3)ccc2c1` were, in that order, 1.9 µM and 76%.
In the same order, the values of `Cc1cc(Cc2ccccc2)c(O)c2ccccc12` are 0.02 µM and 62%.
For `COc1ccc(Cc2ccc3ccccc3c2O)cc1OC`, the midpoint of inhibition in test [1], the IC50, lay at 0.051 µM. In the test with Mus musculus, this molecule had an Inhibition of 60%.
Regarding `CS(=O)(=O)c1cc(Cc2ccccc2)c(O)c2ccccc12`, the IC50 in test [1] was 40 µM. Besides, the Inhibition in the test on Mus musculus is 15%.
`Oc1c(Cc2ccc(OCc3ccccc3)cc2)ccc2ccccc12` gave an IC50 in test [1] of 0.072 µM. This molecule also came in with an Inhibition in the test on Mus musculus of 12%.
The like results for `COc1cc(Cc2ccccc2)c(O)c2ccccc12` were, in that order, 0.031 µM and 69%.
In the same order, the values of `O=[N+]([O-])c1cc(Cc2ccccc2)c(O)c2ccccc12` are 48 µM and 28%.
In the same order, the values of `Oc1c(Cc2ccc3c(c2)OCO3)ccc2ccccc12` are 0.04 µM and 78%.
The molecule `Oc1c(Cc2ccc(Br)cc2)ccc2ccccc12` yielded an IC50 in test [1] of 0.068 µM. The molecule further came in with an Inhibition with Mus musculus of 50%.
`CN(C)c1ccc(Cc2ccc3ccccc3c2O)cc1`: it took 0.14 µM to reach half-maximal inhibition in test [1] (IC50). Moreover, the Inhibition in the test with Mus musculus turned out to be 67%.
As to `COc1ccc2ccc(Cc3ccccc3)c(O)c2c1`, the concentration for half-maximal inhibition (IC50) in test [1] was 3.5 µM. In addition, the Inhibition in the test on Mus musculus is on record as 52%.
In test [1], `Cn1cccc1Cc1ccc2ccccc2c1O` displayed an IC50 of 0.14 µM. Also, the Inhibition with Mus musculus was 72%.
The like results for `Oc1c(Cc2cccc(Br)c2)ccc2ccccc12` were, in that order, 0.088 µM and 55%.
The molecule `COc1cccc2c(O)c(Cc3ccccc3)ccc12` gave an IC50 in test [1] of 0.1 µM. The molecule also showed an Inhibition in the test with Mus musculus of 69%.
The like results for `Oc1c(Cc2cccc(Cl)c2)ccc2ccccc12` were, in that order, 0.052 µM and 67%.
In the same order, the values of `Oc1c(Cc2cccs2)ccc2ccccc12` are 0.06 µM and 84%.
`Oc1c(Cc2ccccc2)cc(-c2ccccc2)c2ccccc12` registered a half-maximal inhibitory concentration (IC50) in test [1] of 0.056 µM. In the test on Mus musculus, this molecule came in with an Inhibition of 26%.
Turning to `Oc1c(Cc2cccnc2)ccc2ccccc12`, in test [1], the IC50 came to 0.23 µM. In the test with Mus musculus, this molecule yielded an Inhibition of 46%.
In test [1], `Oc1c(Cc2ccccn2)ccc2ccccc12` had an IC50 of 0.39 µM. Besides, the Inhibition in the test on Mus musculus amounted to 56%.
`Cc1ccc(C)c2c(O)c(Cc3ccccc3)ccc12` displayed an IC50 in test [1] of 0.12 µM. Besides, in the test on Mus musculus, the Inhibition is reported as 52%.
In the same order, the values of `Cc1ccc(Cc2ccc3ccccc3c2O)cc1` are 0.024 µM and 79%.
For the molecule `CCOc1ccccc1Cc1ccc2ccccc2c1O`, in test [1], the midpoint of inhibition, the IC50, lay at 0.57 µM. This molecule also returned an Inhibition in the test on Mus musculus of 51%.
`CC(=O)Oc1c(Cc2ccccc2)ccc2ccccc12` gave an IC50 at Cyclooxygenase of 240 µM. This molecule registered an Inhibition in the test on Mus musculus of 63%.
In test [1], `Cc1ccccc1Cc1ccc2ccccc2c1O` returned an IC50 of 0.12 µM. This molecule also returned an Inhibition in the test with Mus musculus of 66%.
`O=[N+]([O-])c1ccc(Cc2ccc3ccccc3c2O)cc1`: the IC50 in test [1] turned out to be 0.048 µM. For the same molecule, the Inhibition with Mus musculus is 58%.
`COc1ccc(Cc2ccc3ccccc3c2O)cc1` yielded an IC50 in test [1] of 0.075 µM. Also, the Inhibition in the test with Mus musculus worked out at 85%.
With `CC(Cc1ccc(O)c(O)c1)C(C)Cc1ccc(O)c(O)c1` (stereo unspecified) [NORDIHYDROGUAIARETIC ACID], the IC50 on Cyclooxygenase amounted to 14 µM. In the test with Mus musculus, the Inhibition is 25%.
With `OC(c1ccccc1)c1ccc2ccccc2c1` (stereo unspecified), the IC50 in test [1] amounted to 40 µM. In addition, in the test with Mus musculus, the Inhibition is 16%.
The like results for `Oc1c(CCc2ccccc2)ccc2ccccc12` were, in that order, 0.14 µM and 69%.
Consider `Cc1cc(C)c2ccc(Cc3ccccc3)c(O)c2c1`, for which the midpoint of inhibition in test [1], the IC50, lay at 0.062 µM. The molecule also yielded an Inhibition in the test on Mus musculus of 44%.
The like results for `NS(=O)(=O)c1cc(Cc2ccccc2)c(O)c2ccccc12` were, in that order, 9.4 µM and 3%.
In the same order, the values of `CC(=O)c1cc(Cc2ccccc2)c(O)c2ccccc12` are 0.51 µM and 16%.
Regarding `Oc1c(Cc2ccccc2)cc(Br)c2ccccc12`, the IC50 in test [1] was found to be 0.077 µM. In the test with Mus musculus, this molecule registered an Inhibition of 33%.
